Experimental data published in ChEMBL document CHEMBL3259586, “Localization and interaction of hydroxyflavones with lipid bilayer model membranes: a study using DSC and multinuclear NMR” (Eur J Med Chem, 2014).
Values after ≈ are worked out from the molar mass of the structure shown. Each block holds one compound with its values, some of them ahead of it. Active and inactive are the calls of the source. The rule behind the calls is not given here.

Tests used:
[1] = Binding affinity to multilamellar vesicles after 2 hrs by centrifugation method
Lipid bilayer [2] = assay: Binding affinity to DPPC lipid bilayer assessed as melting temperature at 1:2 drug to DPPC molar ratio by differential scanning calorimetric analysis
In short: (§1)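 DPPC multilamellar vesicles made from chloroform lipid solution, lipid held at 50 mM, drug/lipid molar ratios 1:20 to 1:2; DSC heating scans give pretransition (Tp) and main transition (Tm) temperatures; repeat scans of the same samples.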

Lipid bilayer [3] = assay: Binding affinity to DPPC lipid bilayer assessed as pre-transition temperature at 1:5 drug to DPPC molar ratio by differential scanning calorimetric analysis; in short: as §1
Lipid bilayer [4] = assay: Binding affinity to DPPC lipid bilayer assessed as melting temperature at 1:20 drug to DPPC molar ratio by differential scanning calorimetric analysis; in short: as §1
[5] = test system: Radical scavenging activity; assay: Antioxidant activity assessed as DPPH radical scavenging activity after 30 mins; type: functional
In short: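 Test compounds at varied concentrations added to methanolic DPPH with 0.1 M Tris-HCl buffer; absorbance read at 517 nm after 30 min incubation; IC50 read graphically from dose-response curves; at least three experiments.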

Lipid bilayer [6] = assay: Binding affinity to DPPC lipid bilayer assessed as decrease in melting temperature by differential scanning calorimetric analysis; in short: as §1
Lipid bilayer [7] = assay: Binding affinity to unilamellar vesicles of DPPC in D2O at 1:5 drug to lipid molar ratio at 323 K by [1H]-NMR spectroscopic analysis
In short: (§2)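 Lipid held at 100 mM for NMR samples with flavone at 10 to 50 mM; multilamellar vesicles from chloroform-dissolved DPPC; unilamellar vesicles made by sonicating lipid dispersions at 50% duty cycle until optically clear.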

Lipid bilayer [8] = assay: Binding affinity to DPPC lipid bilayer assessed as pre-transition temperature at 1:10 drug to DPPC molar ratio by differential scanning calorimetric analysis; in short: as §1
K562 = assay: Antiproliferative activity against human K562 cells assessed as cell growth at 10^-4 ug/ml after 48 hrs by sulforhodamine B assay relative to control; type: functional; conditions: K562, 48 h, read-out: Activity
In short: (§3)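 Sulforhodamine B assay; cells grown in RPMI 1640 with 10% fetal bovine serum and 2 mM L-glutamine; compounds dissolved in DMSO, diluted into culture medium; incubated 48 h under standard conditions; percent growth inhibition calculated.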

Lipid bilayer [9] = assay: Binding affinity to unilamellar vesicles of DPPC in D2O at 1:5 drug to lipid molar ratio at 323 K by [13C]-NMR spectroscopic analysis; in short: as §2
[10] = Binding affinity to multilamellar vesicles of DPPC assessed as increase in chemical shift anisotropy at 323 K by [31P]-NMR spectroscopic analysis; in short: as §2
Lipid bilayer [11] = assay: Binding affinity to DPPC lipid bilayer assessed as pre-transition temperature at 1:2 drug to DPPC molar ratio by differential scanning calorimetric analysis; in short: as §1
[12] = Binding affinity to multilamellar vesicles by NMR titration method
In short: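 NMR titration with drug held at 10 mM and lipid varied 1-10 mM; lipid stock in D2O, drug stock in methanol, both diluted; TSP added as reference; fraction bound derived from chemical shift changes.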

HepG2 = assay: Antiproliferative activity against human HepG2 cells assessed as cell growth at 10^-4 ug/ml after 48 hrs by sulforhodamine B assay relative to control; type: functional; conditions: HepG2, 48 h, read-out: Activity; in short: as §3
MCF7 = assay: Antiproliferative activity against human MCF7 cells assessed as cell growth at 10^-4 ug/ml after 48 hrs by sulforhodamine B assay relative to control; type: functional; conditions: MCF7, 48 h, read-out: Activity; in short: as §3
Lipid bilayer [13] = assay: Binding affinity to DPPC lipid bilayer assessed as pre-transition temperature at 1:20 drug to DPPC molar ratio by differential scanning calorimetric analysis; in short: as §1
Lipid bilayer [14] = assay: Binding affinity to DPPC lipid bilayer assessed as melting temperature at 1:5 drug to DPPC molar ratio by differential scanning calorimetric analysis; in short: as §1
Lipid bilayer [15] = assay: Binding affinity to DPPC lipid bilayer assessed as melting temperature at 1:10 drug to DPPC molar ratio by differential scanning calorimetric analysis; in short: as §1
[16] = Binding affinity to multilamellar vesicles of DPPC at 1:10 to 1:2 drug to lipid molar ratio at 323 K by [31P]-NMR spectroscopic analysis; in short: as §2
Lipid bilayer [17] = assay: Binding affinity to unilamellar vesicles of DPPC in D2O at 1:5 drug to lipid molar ratio at 323 K by 2D-NOESY spectroscopic analysis; in short: as §2
[18] = Binding affinity to multilamellar vesicles at 100 uM after 2 hrs by centrifugation method relative to control

Activity [16]: Active | Kapp [1]: 800 M⁻¹ | Tm (Lipid bilayer [2]): 36.9 °C | Tm (Lipid bilayer [4]): 37.4 °C | IC50 [5]: 22.1 µg/mL (≈ 92.8 µM) | Activity (Lipid bilayer [6]): Dose-dependent effect | Activity (Lipid bilayer [7]): Active | Activity (Lipid bilayer [9]): Active | Kapp [12]: 572 M⁻¹ | Tm (Lipid bilayer [14]): 37.1 °C | Tm (Lipid bilayer [15]): 37.3 °C
Structure (SMILES): O=c1cc(-c2ccccc2)oc2ccc(O)cc12 [6-HYDROXYFLAVONE]
growth at 0.0001 µg/mL (K562): 13.3% | Activity (Lipid bilayer [17]): Active | growth at 0.0001 µg/mL (HepG2): 82.8% | growth at 0.0001 µg/mL (MCF7): 28.8%

Kapp [1]: 450 M⁻¹ | Tm (Lipid bilayer [2]): 39.8 °C | Tm (Lipid bilayer [4]): 40.7 °C | IC50 [5]: 24.2 µg/mL (≈ 102 µM) | Activity (Lipid bilayer [6]): Dose-dependent effect | Activity (Lipid bilayer [7]): Active | T (Lipid bilayer [8]): 31.8 °C | Activity (Lipid bilayer [9]): Active | Activity [10]: Dose-dependent effect | T (Lipid bilayer [11]): 27.4 °C | Kapp [12]: 311 M⁻¹ | T (Lipid bilayer [13]): 31.9 °C | Tm (Lipid bilayer [14]): 40.4 °C | Tm (Lipid bilayer [15]): 40.5 °C
Structure (SMILES): O=c1cc(-c2ccccc2)oc2cc(O)ccc12 [7-HYDROXYFLAVONE]
growth at 0.0001 µg/mL (K562): 22.3% | growth at 0.0001 µg/mL (HepG2): 98.8% | growth at 0.0001 µg/mL (MCF7): 26.6%

Activity [18]: 80% | Activity [16]: Active | Kapp [1]: 19600 M⁻¹ | Tm (Lipid bilayer [2]): 36.3 °C | Tm (Lipid bilayer [4]): 37.2 °C | IC50 [5]: > 100 µg/mL | Activity (Lipid bilayer [6]): Dose-dependent effect | Activity (Lipid bilayer [7]): Active | Activity (Lipid bilayer [9]): Active | Kapp [12]: 1820 M⁻¹ | Tm (Lipid bilayer [14]): 36.4 °C | Tm (Lipid bilayer [15]): 36.7 °C
Structure (SMILES): O=c1cc(-c2ccccc2)oc2ccccc12 [FLAVONE]
growth at 0.0001 µg/mL (K562): 56.8% | growth at 0.0001 µg/mL (HepG2): -7.6% | growth at 0.0001 µg/mL (MCF7): 50.3%

Second part, the compound before the results:

Structure (SMILES): O=c1cc(-c2ccccc2)oc2cccc(O)c12 [5-HYDROXYFLAVONE]
Kapp [1]: 313 M⁻¹ | Tm (Lipid bilayer [2]): 39.6 °C | T (Lipid bilayer [3]): 32 °C | Tm (Lipid bilayer [4]): 41.1 °C | IC50 [5]: 23.8 µg/mL (≈ 99.9 µM) | Activity (Lipid bilayer [6]): Dose-dependent effect | Activity (Lipid bilayer [7]): Active | T (Lipid bilayer [8]): 32 °C | growth at 0.0001 µg/mL (K562): 26.7% | Activity (Lipid bilayer [9]): Active | Activity [10]: Dose-dependent effect | T (Lipid bilayer [11]): 30.3 °C | Kapp [12]: 229 M⁻¹ | growth at 0.0001 µg/mL (HepG2): 88.8% | growth at 0.0001 µg/mL (MCF7): 28.6% | T (Lipid bilayer [13]): 32.3 °C | Tm (Lipid bilayer [14]): 40.6 °C | Tm (Lipid bilayer [15]): 40.7 °C

Structure (SMILES): O=c1cc(-c2ccccc2)oc2cc(O)c(O)c(O)c12 [BAICALEIN]
Activity [16]: Active | Kapp [1]: 252 M⁻¹ | Tm (Lipid bilayer [2]): 40.9 °C | T (Lipid bilayer [3]): 32.9 °C | Tm (Lipid bilayer [4]): 40.4 °C | IC50 [5]: 18.2 µg/mL (≈ 67.3 µM) | Activity (Lipid bilayer [6]): Dose-dependent effect | Activity (Lipid bilayer [7]): Active | T (Lipid bilayer [8]): 30.2 °C | growth at 0.0001 µg/mL (K562): 16.7% | Activity (Lipid bilayer [9]): Active | T (Lipid bilayer [11]): 33.8 °C | Kapp [12]: 215 M⁻¹ | Activity (Lipid bilayer [17]): Active | growth at 0.0001 µg/mL (HepG2): 70.6% | growth at 0.0001 µg/mL (MCF7): -8.9% | T (Lipid bilayer [13]): 32.1 °C | Tm (Lipid bilayer [14]): 40.6 °C | Tm (Lipid bilayer [15]): 39.7 °C

Structure (SMILES): O=c1cc(-c2ccccc2)oc2cc(O)cc(O)c12 [CHRYSIN]
Activity [16]: Active | Kapp [1]: 759 M⁻¹ | Tm (Lipid bilayer [2]): 40.1 °C | T (Lipid bilayer [3]): 30.5 °C | Tm (Lipid bilayer [4]): 40.6 °C | IC50 [5]: 20.4 µg/mL (≈ 80.2 µM) | Activity (Lipid bilayer [6]): Dose-dependent effect | Activity (Lipid bilayer [7]): Active | T (Lipid bilayer [8]): 30.4 °C | growth at 0.0001 µg/mL (K562): 38.3% | Activity (Lipid bilayer [9]): Active | T (Lipid bilayer [11]): 31.6 °C | Kapp [12]: 532 M⁻¹ | growth at 0.0001 µg/mL (HepG2): 76.7% | growth at 0.0001 µg/mL (MCF7): 25.9% | T (Lipid bilayer [13]): 31 °C | Tm (Lipid bilayer [14]): 39.9 °C | Tm (Lipid bilayer [15]): 39.8 °C
